Data taken from ChEMBL document CHEMBL5058577, “EUbOPEN Chemogenomics Library 2 (Multiplex)” (2022).

System: Fibroblast
Assay: Multiplex assay against human fibroblast
Type: toxicity, cell-based
Procedure, shortened: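 At seeding, live cells were stained with Hoechst33342, BioTracker Green Microtubule Cytoskeleton Dye, MitoTracker Red and Annexin V Alexa Fluor 680. After compound addition they were imaged on a CQ1 microscope at 37°C and 5% CO2, and CellPathfinder machine-learning gating sorted them into Hoechst high-intensity objects or normal cells, with normal cells further split into healthy, pyknosed or fragmented nuclei and pyknosed cells into mitotic or apoptotic. Tubulin, mitochondrial-mass and membrane-permeability phenotypes are given as per cents of cells with healthy nuclei.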

[1] = 12 h, 1 µM, compound concentration 1 uM, replicate 1
[2] = 12 h, 1 µM, compound concentration 1 uM, replicate 2
[3] = 12 h, 10 µM, compound concentration 10 uM, replicate 1
[4] = 12 h, 10 µM, compound concentration 10 uM, replicate 2
[5] = 24 h, 1 µM, compound concentration 1 uM, replicate 1
[6] = 24 h, 1 µM, compound concentration 1 uM, replicate 2
[7] = 24 h, 10 µM, compound concentration 10 uM, replicate 1
[8] = 24 h, 10 µM, compound concentration 10 uM, replicate 2
[9] = 48 h, 1 µM, compound concentration 1 uM, replicate 1
[10] = 48 h, 1 µM, compound concentration 1 uM, replicate 2
[11] = 48 h, 10 µM, compound concentration 10 uM, replicate 1
[12] = 48 h, 10 µM, compound concentration 10 uM, replicate 2

NCCc1cn(S(=O)(=O)c2c(Cl)nc3sccn23)c2ccccc12.O=C(O)C(=O)O
Population Apoptotic (%) [1]: 45% | Population Fragmented Nuclei (%) [1]: 20% | Population Healthy Nuclei (%) [1]: 65% | Population Hoechst High Intensity Objects (%) [1]: 4% | Population Membrane Permeable-Phenotype (%) [1]: 0% | Population Mitochondria Different-Phenotype (%) [1]: 5% | Population Mitotic Cells (%) [1]: 55% | Population Normal (%) [1]: 95% | Population Pyknosed Nuclei (%) [1]: 14% | Population Tubulin-Different-Phenotype (%) [1]: 40% | Total Cell Count [1]: 146 | Population Fragmented Nuclei (%) [2]: 34% | Population Healthy Nuclei (%) [2]: 37% | Population Hoechst High Intensity Objects (%) [2]: 3% | Population Membrane Permeable-Phenotype (%) [2]: 13% | Population Mitochondria Different-Phenotype (%) [2]: 8% | Population Mitotic Cells (%) [2]: 54% | Population Normal (%) [2]: 96% | Population Pyknosed Nuclei (%) [2]: 28% | Population Tubulin-Different-Phenotype (%) [2]: 62% | Total Cell Count [2]: 170 | Population Apoptotic (%) [3]: 78% | Population Fragmented Nuclei (%) [3]: 20% | Population Healthy Nuclei (%) [3]: 56% | Population Hoechst High Intensity Objects (%) [3]: 6% | Population Membrane Permeable-Phenotype (%) [3]: 0% | Population Mitochondria Different-Phenotype (%) [3]: 40% | Population Mitotic Cells (%) [3]: 21% | Population Normal (%) [3]: 93% | Population Pyknosed Nuclei (%) [3]: 22% | Population Tubulin-Different-Phenotype (%) [3]: 90% | Total Cell Count [3]: 177 | Population Apoptotic (%) [4]: 57% | Population Fragmented Nuclei (%) [4]: 24% | Population Healthy Nuclei (%) [4]: 44% | Population Membrane Permeable-Phenotype (%) [4]: 5% | Population Mitochondria Different-Phenotype (%) [4]: 34% | Population Mitotic Cells (%) [4]: 42% | Population Pyknosed Nuclei (%) [4]: 30% | Population Tubulin-Different-Phenotype (%) [4]: 89% | Total Cell Count [4]: 219 | Population Apoptotic (%) [5]: 50% | Population Fragmented Nuclei (%) [5]: 21% | Population Healthy Nuclei (%) [5]: 64% | Population Hoechst High Intensity Objects (%) [5]: 3% | Population Membrane Permeable-Phenotype (%) [5]: 0% | Population Mitochondria Different-Phenotype (%) [5]: 13% | Population Mitotic Cells (%) [5]: 50% | Population Normal (%) [5]: 96% | Population Pyknosed Nuclei (%) [5]: 13% | Population Tubulin-Different-Phenotype (%) [5]: 42% | Total Cell Count [5]: 156 | Population Apoptotic (%) [6]: 46% | Population Fragmented Nuclei (%) [6]: 35% | Population Healthy Nuclei (%) [6]: 44% | Population Hoechst High Intensity Objects (%) [6]: 4% | Population Membrane Permeable-Phenotype (%) [6]: 18% | Population Mitochondria Different-Phenotype (%) [6]: 11% | Population Mitotic Cells (%) [6]: 53% | Population Normal (%) [6]: 95% | Population Pyknosed Nuclei (%) [6]: 20% | Population Tubulin-Different-Phenotype (%) [6]: 70% | Total Cell Count [6]: 166 | Population Apoptotic (%) [7]: 77% | Population Fragmented Nuclei (%) [7]: 22% | Population Healthy Nuclei (%) [7]: 62% | Population Hoechst High Intensity Objects (%) [7]: 3% | Population Membrane Permeable-Phenotype (%) [7]: 0% | Population Mitochondria Different-Phenotype (%) [7]: 58% | Population Mitotic Cells (%) [7]: 22% | Population Normal (%) [7]: 96% | Population Pyknosed Nuclei (%) [7]: 14% | Population Tubulin-Different-Phenotype (%) [7]: 89% | Total Cell Count [7]: 193 | Population Apoptotic (%) [8]: 72% | Population Fragmented Nuclei (%) [8]: 30% | Population Healthy Nuclei (%) [8]: 51% | Population Hoechst High Intensity Objects (%) [8]: 7% | Population Membrane Permeable-Phenotype (%) [8]: 5% | Population Mitochondria Different-Phenotype (%) [8]: 32% | Population Mitotic Cells (%) [8]: 27% | Population Normal (%) [8]: 92% | Population Pyknosed Nuclei (%) [8]: 18% | Population Tubulin-Different-Phenotype (%) [8]: 81% | Total Cell Count [8]: 237 | Population Apoptotic (%) [9]: 50% | Population Fragmented Nuclei (%) [9]: 27% | Population Healthy Nuclei (%) [9]: 63% | Population Hoechst High Intensity Objects (%) [9]: 4% | Population Membrane Permeable-Phenotype (%) [9]: 2% | Population Mitochondria Different-Phenotype (%) [9]: 3% | Population Mitotic Cells (%) [9]: 50% | Population Normal (%) [9]: 95% | Population Pyknosed Nuclei (%) [9]: 9% | Population Tubulin-Different-Phenotype (%) [9]: 46% | Total Cell Count [9]: 177 | Population Apoptotic (%) [10]: 54% | Population Fragmented Nuclei (%) [10]: 38% | Population Healthy Nuclei (%) [10]: 47% | Population Hoechst High Intensity Objects (%) [10]: 6% | Population Membrane Permeable-Phenotype (%) [10]: 9% | Population Mitochondria Different-Phenotype (%) [10]: 17% | Population Mitotic Cells (%) [10]: 45% | Population Normal (%) [10]: 93% | Population Pyknosed Nuclei (%) [10]: 14% | Population Tubulin-Different-Phenotype (%) [10]: 58% | Total Cell Count [10]: 166 | Population Apoptotic (%) [11]: 85% | Population Fragmented Nuclei (%) [11]: 22% | Population Healthy Nuclei (%) [11]: 65% | Population Hoechst High Intensity Objects (%) [11]: 7% | Population Membrane Permeable-Phenotype (%) [11]: 0% | Population Mitochondria Different-Phenotype (%) [11]: 43% | Population Mitotic Cells (%) [11]: 14% | Population Normal (%) [11]: 92% | Population Pyknosed Nuclei (%) [11]: 12% | Population Tubulin-Different-Phenotype (%) [11]: 92% | Total Cell Count [11]: 189 | Population Apoptotic (%) [12]: 75% | Population Fragmented Nuclei (%) [12]: 31% | Population Healthy Nuclei (%) [12]: 59% | Population Hoechst High Intensity Objects (%) [12]: 3% | Population Membrane Permeable-Phenotype (%) [12]: 3% | Population Mitochondria Different-Phenotype (%) [12]: 24% | Population Mitotic Cells (%) [12]: 25% | Population Normal (%) [12]: 96% | Population Pyknosed Nuclei (%) [12]: 8% | Population Tubulin-Different-Phenotype (%) [12]: 74% | Total Cell Count [12]: 241
